# Assay outcomes deposited in PubChem by several laboratories.
# Shown are actives, neighbours in structure and some others; about 4.3% of the full set was active somewhere.
# MC4R antag cAMP: blocks human MC4R cAMP signaling; P32245; MC4R-expressing cells, MTII-stimulated cAMP, LANCE TR-FRET; inhibition, % at 6.5 µM; actives 0.48% (n = 360,000); AID 540295;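 active means inhibition above its plate's cutoff, the mean of tested wells on that plate plus 3 SD, cut at about 29% in these data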;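 further: 0% = Melanotan II alone and 100% = Melanotan II plus saturating MCL0020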
# Target sequence (P32245 whole entry, looked up): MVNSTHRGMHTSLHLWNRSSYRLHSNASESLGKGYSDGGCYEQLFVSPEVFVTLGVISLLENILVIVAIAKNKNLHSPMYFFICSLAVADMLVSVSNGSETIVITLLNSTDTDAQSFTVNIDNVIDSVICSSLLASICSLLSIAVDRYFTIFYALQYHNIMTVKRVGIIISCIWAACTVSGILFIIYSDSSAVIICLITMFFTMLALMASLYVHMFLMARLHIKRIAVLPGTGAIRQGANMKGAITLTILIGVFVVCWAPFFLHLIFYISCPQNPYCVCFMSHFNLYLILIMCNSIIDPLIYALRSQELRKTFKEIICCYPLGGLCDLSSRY
#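 System – human MC4R-expressing U2OS cells · Also added – Melanotan II · Dosing – one concentration, 6.5 µM nominal · Timing – 30-min compound, 1-h challenge, 1-h detection, room temperature · Measured by – Eu-cAMP/anti-cAMP TR-FRET, emission 671 nm · Replicates – singlicate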
# TAAR1 ag: human TAAR1 agonism. Q96RJ0. CHO RD-HGA16 TAAR1, Fluo-8 calcium fluorescence; vehicle wells 0%, saturating PEA agonist 100%. activation, % at 3 µM. actives 0.99% (n = 360,000);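 active means activation above the mean activation of all test compounds in the run plus 3 SD, cut at about 38% in these data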
# Target sequence (Q96RJ0 whole entry, looked up): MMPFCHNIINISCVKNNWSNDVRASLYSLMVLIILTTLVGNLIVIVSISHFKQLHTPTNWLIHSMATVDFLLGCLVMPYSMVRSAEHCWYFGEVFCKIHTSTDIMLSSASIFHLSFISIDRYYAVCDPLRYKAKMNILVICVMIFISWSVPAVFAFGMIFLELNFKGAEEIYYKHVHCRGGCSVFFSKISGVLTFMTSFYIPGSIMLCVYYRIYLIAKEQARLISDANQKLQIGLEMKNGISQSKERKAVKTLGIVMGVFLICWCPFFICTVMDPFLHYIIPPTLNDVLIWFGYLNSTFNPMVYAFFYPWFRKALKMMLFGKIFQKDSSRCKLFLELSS
#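 System: CHO RD-HGA16 cells carrying human TAAR1 plus Gα16; Incubation: 17-24 h seeding, 75 min 37 °C dye, 30 min RT; Measured by: Fluo-8 fluorescence, 5 s baseline then 140 s kinetic read; Control set: DMSO and PEA EC100; Replication: single well for each compound.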
# MC4R ag barr: human MC4R agonism via beta-arrestin | P32245 | U2OS MC4R beta-arrestin complementation, luminescence; percent of melanotan II response, DMSO zero | activation, % at 8.9 µM | actives 0.98% (n = 360,000);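 active means activation above a per-plate cutoff, the mean activation of sample wells on that plate plus 3 SD, cut at about 8% in these data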
# B2AR ag: human beta-2 adrenergic receptor agonism by FAP. P07550. Am2.2-beta2AR cells, FAP receptor internalization, flow cytometry. response, % (concentration not given with the values). actives 0.43% (n = 340,000);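 active means response above a set limit, near 3 SD of response in nonfluorescent compounds, cut at about 42% in these data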
# HTR2A ag: mouse HTR2A agonism via beta-arrestin recruitment; activation, % at 7.6 µM; AID 624169; CHO-K1 mHTR2A beta-arrestin complementation, luminescence; percent of 30 µM serotonin response; actives 0.66% (n = 360,000);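 active means activation above a run cutoff, the mean activation of all tested compounds plus 3 SD, cut at about 14% in these data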;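 further: 0% = plate median of compound wells and 100% = 30 µM serotonin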
# TAAR1 antag: antagonists of human TAAR1; Q96RJ0; CHO RD-HGA16 TAAR1, Fluo-8 calcium fluorescence, antagonist; inhibition, % at 3 µM; actives 1.5% (n = 360,000);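 active means inhibition above a per-plate cutoff, the mean inhibition of test compounds on that plate plus 3 SD, cut at about 49% in these data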;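 further: 0% = DMSO plus EC80 beta-PEA response and 100% = DMSO alone without agonist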
#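 Material: RD-HGA16 CHO cells with stable hTAAR1 and Gα16; Dosing: single nominal final test compound concentration of 3 µM; Schedule: seeding 17-24 h prior, 75-min 37 °C, 30-min RT dye loading; Detection: kinetic Fluo-8 calcium fluorescence measurement; Measure: % inhibition from peak post-agonist over basal fluorescence ratio; Benchmarks: vehicle and agonist controls.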
# TAAR1 ag confirm: human TAAR1 agonism, confirmed; shares compounds with TAAR1 ag; CHO RD-HGA16 TAAR1, Fluo-8 calcium fluorescence; scaled: DMSO 0%, maximal phenethylamine 100%; activation, % at 3 µM; actives 82% (n = 2,400); AID 651783;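 active means activation above a cutoff set at the run's mean compound activation plus 3 SD, cut at about 39% in these data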
# Ga16 nonsel ag: counter-screen for TAAR1 agonists: nonselective agonists in parental cells | shares compounds with TAAR1 ag | CHO-Ga16 parental, Fluo-8 calcium fluorescence; normalized to maximal ATP response, DMSO zero | activation, % at 3 µM | actives 50% (n = 2,400) | AID 651787;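 active means activation above the run cutoff, the mean activation over all tested wells plus 3 SD, cut at about 12% in these data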;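 further: 0% = DMSO wells and 100% = maximal ATP response on the peak over basal ratio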
# TAAR1 desens: TAAR1 response desensitization, agonist counter-screen; shares compounds with TAAR1 ag; CHO RD-HGA16 hTAAR1, Fluo-8 calcium, beta-PEA response inhibition; AID 651951; actives 46% (n = 2,400); inhibition, % at 3 µM;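 active means inhibition above the run cutoff, the mean inhibition of all test compounds plus 3 SD, cut at about 49% in these data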;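 further: beta-PEA stimulus applied at its EC80; loss of beta-PEA calcium signal after compound pretreatment read as receptor desensitization; 0% = DMSO with beta-PEA at EC80 and 100% = DMSO alone without agonist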
# Ga16 nonsel ant: counter-screen for TAAR1 agonists: nonselective Ga16 antagonists; inhibition, % at 3 µM; actives 39% (n = 2,400); CHO-Ga16 ATP-induced calcium, Fluo-8 fluorescence; shares compounds with TAAR1 ag;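 active means inhibition above the plate's mean compound inhibition plus 3 SD, computed per plate, cut at about 22% in these data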;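 further: 0% = EC80 ATP with DMSO and 100% = DMSO wells without ATP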
# * = called active by the depositor; . = no result given.
SMILES,MC4R antag cAMP,TAAR1 ag,MC4R ag barr,B2AR ag,HTR2A ag,TAAR1 antag,TAAR1 ag confirm,Ga16 nonsel ag,TAAR1 desens,Ga16 nonsel ant
O=C1NC[C@H](CCCCN2C[C@H](Cc3ccccc3)N(CCc3ccccc3)C(=O)C2=O)N(CCC2CCCCC2)C1=O,.,7,.,.,-3,-28,.,.,.,.
Oc1ccc(Cl)cc1C=NCCc1ccccc1,3,.,-2,0,12,.,.,-1,.,10
COc1ccc(CNC(=O)CCN2C(=O)c3ccccc3C2=O)cc1OC,-4,-1,-1,0,-4,-7,.,.,.,.
CC(=O)Nc1ccc(N2C(=O)c3cccc4c(O)ccc(c34)C2=O)cc1,5,174*,-1,-40,9,42,63*,65*,31,39*
CCOC(=O)C1=CCC(c2ccc([N+](=O)[O-])cc2)N(S(=O)(=O)c2ccc(C)cc2)C1 (configuration not stated),.,-1,.,.,.,20,.,.,.,.
CC(C)[C@H](NS(=O)(=O)c1ccc(F)cc1F)C(=O)N1CCC[C@H]1C(=O)NCCc1ccccc1Cl,.,49*,.,.,.,64*,76*,1,86*,11
COc1ccccc1CCNS(=O)(=O)CCNC(=O)c1ccc2c(c1)OCO2,-2,74*,-2,-4,0,40,91*,2,73*,15
Cc1ccc(N(C(=O)C(F)(F)F)C(C(=O)NC2CCCCC2)c2cccs2)cc1C (configuration not stated),4,3,-1,4,8,0,.,.,.,.
Cc1cccc(CSC(=N)N)c1,-5,67*,0,-11,-8,40,93*,5,68*,6
CCOc1ccccc1NC1=NC2CS(=O)(=O)CC2S1 (configuration not stated),7,2,-2,-1,-4,-25,.,.,.,.
CCOc1ccccc1N(CC(=O)NCc1ccco1)C(=O)CCC(=O)Nc1nccs1,5,7,-3,-4,1,8,.,.,.,.
O=C(Nc1ccccc1)c1nnsc1S(=O)c1ccc(Cl)cc1 (configuration not stated),19,68*,-1,38,0,96*,49*,23*,81*,38*
Cc1cc(N/N=C/c2cccc(F)c2)nc(NCc2ccccc2)n1,14,60*,0,2,-9,28,55*,5,45,15
Cc1ccc(S(=O)(=O)NCC(=O)N(CC(=O)NC2CCCC2)c2ccc3c(c2)OCCO3)cc1,1,14,-1,5,4,-19,.,.,.,.
Cc1cccc(Nc2cc(C)c3c(O)cccc3n2)c1C,2,94*,2,5,-7,82*,96*,22*,92*,17
CCN(CCNC(=O)c1ccc(C#N)cc1)c1cccc(C)c1,15,.,0,6,-2,.,.,.,.,.
Cc1ccccc1S(=O)(=O)N1CCCc2nc(-c3ccc(F)cc3)ccc21,.,5,.,.,.,19,.,.,.,.
C=CCN1[C@@H](C)[C@H](c2ccccc2)Oc2cccc(NCCc3ccccc3)c2S1(=O)=O,.,97*,.,.,.,36,72*,1,19,9
Cc1cc(C(=O)CN2C(=O)C(=O)N(C3CCCC3)C2=O)c(C)n1CCc1ccccc1,-3,49*,0,-5,-4,28,80*,1,55*,15
Cc1ccc(C)c(NC(=O)Cc2nc(CCl)cs2)c1,19,-2,-1,2,1,2,.,.,.,.
CC1C/C(=C/c2cccn2C)C(=O)/C(=C/c2cccn2C)C1 (configuration not stated),3,67*,1,-381,-2,76*,40*,45*,51*,65*
COc1ccccc1OCC(O)CNCc1ccc2c(c1)OCO2 (configuration not stated),-2,14,-4,-10,-6,-22,.,.,.,.
CCCc1c2ccccc2nc2ccccc12,6,70*,-2,3,8,-33,11,10,-12,-5
O=C(Cc1ccc(-c2ccccc2)cc1)Nc1ncccc1O,-2,-1,1,-13,0,-19,.,.,.,.
CN(N=Cc1ccccc1O)C(=O)c1ccccc1N,.,1,.,.,.,-4,.,.,.,.
SMILES,MC4R antag cAMP,TAAR1 ag,MC4R ag barr,B2AR ag,HTR2A ag,TAAR1 antag,TAAR1 ag confirm,Ga16 nonsel ag,TAAR1 desens,Ga16 nonsel ant
O=C(CN(C1CCCCC1)C1CCCCC1)N1CCc2ccccc2C1,-1,96*,5,38,3,99*,106*,21*,105*,29*
CC(=O)c1ccc(OCC(=O)Nc2cccc(S(=O)(=O)N3CCCC3)c2)cc1,22,7,2,-6,-6,24,.,.,.,.
O=C(Nc1nnc(-c2ccccc2Cl)o1)c1nc2ccccc2s1,3,134*,-2,1,1,74*,113*,81*,64*,36*
COc1ccc(CNC(=O)c2cc(S(=O)(=O)N3CCCCC3)ccc2N2CCOCC2)cc1OC,3,8,0,-2,-1,-6,.,.,.,.
Cc1nn(CC(=O)NCCc2cccs2)c(=O)c2cc3ccccc3n12,5,48*,2,-11,1,-5,38*,-1,1,5
Cc1cc(C(=O)CSc2nnnn2-c2ccccc2)c(C)n1CCc1ccccc1,10,58*,1,-1,-1,-3,99*,0,83*,11
